Laboratory results: ChEMBL document CHEMBL3580633, “Benzoxaborole antimalarial agents. Part 4. Discovery of potent 6-(2-(alkoxycarbonyl)pyrazinyl-5-oxy)-1,3-dihydro-1-hydroxy-2,1-benzoxaboroles” (J Med Chem, 2015)

Experiments:
Plasmodium falciparum [1] = test: Antimalarial activity against chloroquine-resistant Plasmodium falciparum W2 cultured in human erythrocytes assessed as inhibition of parasite growth incubated for 48 hrs by YOYO-1 staining based flow cytometry; type: functional, organism-based; settings: W2, 48 h
Plasmodium falciparum [2] = test: Antimalarial activity against chloroquine-sensitive Plasmodium falciparum 3D7 cultured in human erythrocytes incubated for 48 hrs by [3H]-hypoxanthine incorporation assay; type: functional, organism-based
Method in brief: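 3D7 parasites in human erythrocytes, RPMI-1640 with 0.5% Albumax II, […], 37 °C, 5% O2/5% CO2. Asynchronous cultures (0.5% parasitemia, 2% hematocrit) given 3-fold serial dilutions for 24 h. [3H]hypoxanthine then added for a further 24 h, and incorporation counted by scintillation. Normalised to drug-free infected cells. IC50 from at least three independent experiments.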

Jurkat = test: Cytotoxicity against human Jurkat cells incubated for 72 hrs by MTT assay; type: cell-based
Plasmodium falciparum [3] = test: Antimalarial activity against chloroquine-resistant Plasmodium falciparum W2 cultured in human erythrocytes assessed as inhibition of parasite growth at 5 uM incubated for 48 hrs by YOYO-1 staining based flow cytometry; type: functional; settings: W2, 48 h
Method in brief: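 W2 P. falciparum grown in human erythrocytes in RPMI-1640 with 10% human serum or 0.5% Albumax, under 3% O2/5% CO2/92% N2. Sorbitol-synchronised rings at 2% hematocrit, 1% parasitemia, exposed to one concentration for 48 h. Cells fixed in 2% formaldehyde, stained with YOYO-1, and parasites per erythrocyte counted by flow cytometry. Value given as percent inhibition versus untreated control.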

Plasmodium berghei [4] = test: Antiplasmodial activity against Plasmodium berghei infected in Swiss Webster mouse assessed as mouse survival at 30 mg/kg, po dosed once daily for 4 consecutive days beginning 1 hr after initial infection and measured on day 10 post infection by Giemsa staining method; type: functional
Method in brief: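 Female Swiss Webster mice (about 20 g) infected ip with 6 × 10^6 P. berghei-infected erythrocytes. Oral gavage once daily for 4 days, starting 1 h after infection. Vehicle PEG300/propylene glycol/water (55/25/20 by weight). Giemsa-smear parasitemia counted daily from day 4. Mice euthanised above 50% parasitemia. Survival followed to day 21, 5 mice per dose, chloroquine 30 mg/kg as reference.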

Plasmodium berghei [5] = test: Antiplasmodial activity against Plasmodium berghei infected in Swiss Webster mouse assessed as mouse survival at 30 mg/kg, po dosed once daily for 4 consecutive days beginning 1 hr after initial infection and measured on day 15 post infection by Giemsa staining method; type: functional
Method in brief: (§1)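 Female Swiss Webster mice (about 20 g) were infected ip with 6 × 10^6 P. berghei-infected erythrocytes from a donor mouse. They were dosed by oral gavage once daily for 4 days, starting 1 h post-infection, in PEG 300/propylene glycol/water (55/25/20 by weight). Parasitemia was read daily on Giemsa smears from day 4, and mice were euthanized above 50% parasitemia. Percent survival was tracked to 21 days.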

Plasmodium berghei [6] = test: Antiplasmodial activity against Plasmodium berghei infected in Swiss Webster mouse assessed as mouse survival at 30 mg/kg, po dosed once daily for 4 consecutive days beginning 1 hr after initial infection and measured on day 5 post infection by Giemsa staining method; type: functional; method in brief: as §1
Plasmodium berghei [7] = test: Antiplasmodial activity against Plasmodium berghei infected in Swiss Webster mouse assessed as mouse survival at 30 mg/kg, po dosed once daily for 4 consecutive days beginning 1 hr after initial infection and measured on day 12 post infection by Giemsa staining method; type: functional; method in brief: as §1
Plasmodium berghei [8] = test: Antiplasmodial activity against Plasmodium berghei infected in Swiss Webster mouse assessed as mouse survival at 30 mg/kg, po dosed once daily for 4 consecutive days beginning 1 hr after initial infection and measured on day 16 to 19 post infection by Giemsa staining method; type: functional; method in brief: as §1
Plasmodium berghei [9] = test: Antiplasmodial activity against Plasmodium berghei infected in Swiss Webster mouse assessed as mouse survival at 30 mg/kg, po dosed once daily for 4 consecutive days beginning 1 hr after initial infection and measured on day 13 post infection by Giemsa staining method; type: functional; method in brief: as §1
Plasmodium berghei [10] = test: Antiplasmodial activity against Plasmodium berghei infected in Swiss Webster mouse assessed as mouse survival at 30 mg/kg, po dosed once daily for 4 consecutive days beginning 1 hr after initial infection and measured on day 14 post infection by Giemsa staining method; type: functional; method in brief: as §1
Plasmodium berghei [11] = test: Antiplasmodial activity against Plasmodium berghei infected in Swiss Webster mouse assessed as mouse survival at 30 mg/kg, po dosed once daily for 4 consecutive days beginning 1 hr after initial infection and measured on day 7 post infection by Giemsa staining method; type: functional; method in brief: as §1
Plasmodium berghei [12] = test: Antiplasmodial activity against Plasmodium berghei infected in Swiss Webster mouse assessed as mouse survival at 30 mg/kg, po dosed once daily for 4 consecutive days beginning 1 hr after initial infection and measured on day 8 post infection by Giemsa staining method; type: functional; method in brief: as §1
Plasmodium berghei [13] = test: Antiplasmodial activity against Plasmodium berghei infected in Swiss Webster mouse assessed as mouse survival at 30 mg/kg, po dosed once daily for 4 consecutive days beginning 1 hr after initial infection and measured on day 6 post infection by Giemsa staining method; type: functional; method in brief: as §1
Plasmodium berghei [14] = test: Antiplasmodial activity against Plasmodium berghei infected in Swiss Webster mouse assessed as mouse survival at 30 mg/kg, po dosed once daily for 4 consecutive days beginning 1 hr after initial infection and measured on day 18 post infection by Giemsa staining method; type: functional; method in brief: as §1
Plasmodium berghei [15] = test: Antiplasmodial activity against Plasmodium berghei infected in Swiss Webster mouse assessed as mouse survival at 30 mg/kg, po dosed once daily for 4 consecutive days beginning 1 hr after initial infection and measured on day 11 post infection by Giemsa staining method; type: functional; method in brief: as §1
Plasmodium berghei [16] = test: Antiplasmodial activity against Plasmodium berghei infected in Swiss Webster mouse assessed as mouse survival at 30 mg/kg, po dosed once daily for 4 consecutive days beginning 1 hr after initial infection and measured on day 20 post infection by Giemsa staining method; type: functional; method in brief: as §1
Plasmodium berghei [17] = test: Antiplasmodial activity against Plasmodium berghei infected in Swiss Webster mouse assessed as mouse survival at 30 mg/kg, po dosed once daily for 4 consecutive days beginning 1 hr after initial infection and measured on day 9 post infection by Giemsa staining method; type: functional; method in brief: as §1
Plasmodium berghei [18] = test: Antiplasmodial activity against Plasmodium berghei infected in Swiss Webster mouse assessed as mouse survival at 30 mg/kg, po dosed once daily for 4 consecutive days beginning 1 hr after initial infection and measured on day 4 post infection by Giemsa staining method; type: functional; method in brief: as §1

Row | SMILES | IC50 (Plasmodium falciparum [1]) [nM] | IC50 (Plasmodium falciparum [2]) [nM] | other results
1 | CC(C)S(=O)(=O)NC(=O)c1cnc(Oc2ccc3c(c2)B(O)OC3)cn1 | 190 | 130 | 
2 | C[C@@H]1CC[C@H]2[C@@H](C)C(=O)O[C@@H]3O[C@@]4(C)CC[C@@H]1[C@]32OO4 [ARTEMISININ] | 6 |  | 
3 | N#Cc1cnc(Oc2ccc3c(c2)B(O)OC3)cn1 | 470 | 3250 | 
4 | CCOC(=O)c1cnc(Oc2ccc3c(c2)B(O)OC3)cn1 | 0.5 | 4.4 | IC50 (Jurkat): 16800 nM
5 | CNC(=O)c1cnc(Oc2ccc3c(c2)B(O)OC3)cn1 | 240 | 320 | 
6 | CC(C)(C)COC(=O)c1cnc(Oc2ccc3c(c2)B(O)OC3)cn1 | 6.6 | 8.9 | 
7 | N/C(=N\O)c1cnc(Oc2ccc3c(c2)B(O)OC3)cn1 | > 10000 | > 5000 | 
8 | CCCCOC(=O)c1cnc(Oc2ccc3c(c2)B(O)OC3)cn1 | 0.2 | 0.7 | IC50 (Jurkat): > 100000 nM
9 | CCNC(=O)c1cnc(Oc2ccc3c(c2)B(O)OC3)cn1 | 120 | 870 | IC50 (Jurkat): 79900 nM
10 | CCOC(=O)c1ccc(Oc2ccc3c(c2)B(O)OC3)nc1 |  |  | inhibition at 5 µM (Plasmodium falciparum [3]): 0%
11 | OB1OCc2ccc(Oc3cnccn3)cc21 | 9380 | > 5000 | 
12 | O=C(NCCO)c1cnc(Oc2ccc3c(c2)B(O)OC3)cn1 | > 10000 | 5900 | 
13 | NCc1cnc(Oc2ccc3c(c2)B(O)OC3)cn1 | 110 | 470 | 
14 | CCOC(=O)c1ccc(Oc2ccc3c(c2)B(O)OC3)cc1 |  |  | inhibition at 5 µM (Plasmodium falciparum [3]): 0%
15 | CC(C)COC(=O)c1cnc(Oc2ccc3c(c2)B(O)OC3)cn1 | 0.5 | 2.5 | IC50 (Jurkat): 17600 nM
16 | CN(C)CCNC(=O)c1cnc(Oc2ccc3c(c2)B(O)OC3)cn1 | 6660 | > 5000 | 
17 | CC(C)(C)OC(=O)c1cnc(Oc2ccc3c(c2)B(O)OC3)cn1 | 19 | 22 | IC50 (Jurkat): > 100000 nM

Row | SMILES | IC50 (Plasmodium falciparum [1]) [nM] | IC50 (Plasmodium falciparum [2]) [nM] | other results
18 | COC(=O)c1cnc(Oc2ccc3c(c2)B(O)OC3)nc1 |  |  | inhibition at 5 µM (Plasmodium falciparum [3]): 80%
19 | CC(C)CCOC(=O)c1cnc(Oc2ccc3c(c2)B(O)OC3)cn1 | 0.4 | 2 | 
20 | CN(C)C(=O)c1cnc(Oc2ccc3c(c2)B(O)OC3)cn1 | 150 | 960 | IC50 (Jurkat): > 100000 nM
21 | OCc1cnc(Oc2ccc3c(c2)B(O)OC3)cn1 | 440 | 2240 | 
22 | COC(=O)c1ccc(Oc2ccc3c(c2)B(O)OC3)nn1 | 82 | 100 | 
23 | CN(C)Cc1cnc(Oc2ccc3c(c2)B(O)OC3)cn1 | > 10000 | > 5000 | 
24 | O=C(OC1CCCCC1)c1cnc(Oc2ccc3c(c2)B(O)OC3)cn1 | 0.7 | 2.9 | IC50 (Jurkat): 52400 nM
25 | CC1(C)COC(c2cnc(Oc3ccc4c(c3)B(O)OC4)cn2)=N1 | 800 | 1460 | 
26 | COC(=O)c1ccc(Oc2ccc3c(c2)B(O)OC3)cn1 | 23 | 120 | IC50 (Jurkat): > 100000 nM
27 | CC(C)OC(=O)c1cnc(Oc2ccc3c(c2)B(O)OC3)cn1 | 1.2 | 1.4 | IC50 (Jurkat): > 100000 nM
28 | CCN(CC)CCCC(C)Nc1ccnc2cc(Cl)ccc12 (stereo not drawn) [CHLOROQUINE] |  |  | survival at 30 mg/kg (Plasmodium berghei [4]): 100%; survival at 30 mg/kg (Plasmodium berghei [5]): 100%; survival at 30 mg/kg (Plasmodium berghei [6]): 100%; survival at 30 mg/kg (Plasmodium berghei [7]): 100%; survival at 30 mg/kg (Plasmodium berghei [8]): 100%; survival at 30 mg/kg (Plasmodium berghei [9]): 100%; survival at 30 mg/kg (Plasmodium berghei [10]): 100%; survival at 30 mg/kg (Plasmodium berghei [11]): 100%; survival at 30 mg/kg (Plasmodium berghei [12]): 100%; survival at 30 mg/kg (Plasmodium berghei [13]): 100%; survival at 30 mg/kg (Plasmodium berghei [14]): 100%; survival at 30 mg/kg (Plasmodium berghei [15]): 100%; survival at 30 mg/kg (Plasmodium berghei [16]): 20%; survival at 30 mg/kg (Plasmodium berghei [17]): 100%; survival at 30 mg/kg (Plasmodium berghei [18]): 100%
29 | O=C1C(O)=C([C@H]2CC[C@H](c3ccc(Cl)cc3)CC2)C(=O)c2ccccc21 [ATOVAQUONE] |  | 1 | 
30 | CC(C)(N)COC(=O)c1cnc(Oc2ccc3c(c2)B(O)OC3)cn1 | 190 | 250 | 
31 | O/N=C/c1cnc(Oc2ccc3c(c2)B(O)OC3)cn1 | 1770 | 3000 | 
32 | OB1OCc2ccc(Oc3cnc(-c4nnn[nH]4)cn3)cc21 | > 10000 | > 5000 | 
33 | Cc1nnc(-c2cnc(Oc3ccc4c(c3)B(O)OC4)cn2)o1 | > 10000 | > 5000 | 
